Screens deposited in PubChem by Broad Institute.
Statin myotox sup: suppressors of simvastatin-induced myotoxicity in C2C12 myotubes | rescue of ATP level, % at 7.49 µM | ATP luminescence, 48 h; scaled: DMSO 0, geranylgeraniol control 100 | hit rate 0.78% among 330,000;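 active means mean ATP rescue above about 67%, or every replicate alone reaching that limit, limit read from the data, passing the limit was not always enough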;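 further: myotubes were challenged with 10 µM simvastatin during compound exposure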
PGC1a acetyl inh: PGC1a acetylation modulation, inhibitor mode; U2OS PGC1a acetylation, AlphaScreen anti-acetyl-lysine; with virally co-expressed GCN5 acetyltransferase; inhibition, % at 15.6 µM; hit rate 0.17% among 350,000; AID 651687;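 active means every replicate shows inhibition of at least 40%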;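 further: 0% = neutral control wells and 100% = positive control wells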
Cneo AK release: Cryptococcus neoformans lysis via adenylate kinase release; C. neoformans lysis, adenylate kinase release luminescence, 4 h; normalised: neutral wells 0, clomiphene wells 100; lysis activity, % at 15 µM; hit rate 0.2% among 360,000; AID 651654;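 active means mean lysis activity across replicates of at least 80%, whatever share of replicates individually reach that level; inactive means mean lysis activity below 80%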
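Signal: Adenylate kinase release luminescence | Assay system: Log-phase Cryptococcus neoformans yeast cells | Input: Cells at 5 × 10^6 per mL | Buffer or medium: Fresh YPD growth medium | Compound: Single dose | Schedule: Static 4 h at 37 °C with compound, 1 h detection | Controls: Clomiphene | Read-out: Luminescence rise reflecting yeast cell lysis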
S100A4 inh HTS: blocks human S100A4 binding to myosin IIA peptide | inhibition, % at 10.7 µM | S100A4/TAMRA-MyoIIA peptide fluorescence polarization | P26447 | hit rate 0.14% among 360,000;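 active means mean inhibition of at least 70% across replicates, with every replicate also reaching that level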
Target sequence (P26447 whole entry, looked up): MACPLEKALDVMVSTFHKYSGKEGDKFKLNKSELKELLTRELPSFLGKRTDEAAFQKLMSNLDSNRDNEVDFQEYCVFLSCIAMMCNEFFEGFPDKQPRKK
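Test system: S100A4 monomer protein. Medium: HEPES buffer with Ca2+, pH 7.2. Reagent: fluorescent myosin IIA peptide, 5 nM. Compound dosing: single-point compound testing. Timing: 5 min between mix addition and reading. Benchmarks: DMSO neutral and TFP positive wells.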
Ecoli rRNA inh: inhibits bacterial ribosomal RNA function over humanized ribosomes | E. coli WT GFP vs humanized-ribosome RFP mutants, fluorescence, 24 h; hits give low values; DMSO median 0, no signal -100 | GFP signal change (wild-type ribosome), % (no concentration beside the values) | hit rate 1.6% among 350,000 | AID 720706;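 active means significant combined selectivity score with lowered wild-type GFP, culture density cut under 30%, mutant RFP and density less affected; inactive means any of these conditions unmet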
SIRT5 block: inhibitors of human sirtuin-5 desuccinylase. Q9NXA8. hit rate 1.1% among 330,000. Purified SirT5, succinyl-peptide AMC, trypsin-coupled fluorescence. inhibition, % at 15 µM; in the data active means inhibition above about 15%
Target sequence (Q9NXA8 whole entry, looked up): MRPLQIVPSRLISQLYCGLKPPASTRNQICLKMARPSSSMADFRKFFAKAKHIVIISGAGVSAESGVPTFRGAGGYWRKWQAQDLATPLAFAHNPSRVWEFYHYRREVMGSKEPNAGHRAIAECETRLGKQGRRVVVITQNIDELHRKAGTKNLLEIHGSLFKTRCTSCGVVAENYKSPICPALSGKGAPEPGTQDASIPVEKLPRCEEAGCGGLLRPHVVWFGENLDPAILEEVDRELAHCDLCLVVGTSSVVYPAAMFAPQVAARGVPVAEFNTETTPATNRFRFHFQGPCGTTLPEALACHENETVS
The depositor's hits bear a star; nt = not tested or not shown. Most compounds without a hit are left out; they make up all but 3% or so of the library.

SMILES	Statin myotox sup	PGC1a acetyl inh	Cneo AK release	S100A4 inh HTS	Ecoli rRNA inh	SIRT5 block
COc1cc(C2=NOC(C(=O)NCc3ccco3)C2)cc(OC)c1OC (stereo not drawn)	nt	-37	-5	nt	nt	nt
O=C(Cc1ccccn1)NCC[C@H]1CC[C@H](NS(=O)(=O)c2ccccc2)[C@H](CO)O1	-2	6	-1	7	-1	16*
C=C(C)COc1ccc2oc(C)c(C(=O)OCCOC)c2c1	106*	8	0	nt	nt	nt
O=C(C[C@@H]1C[C@@H]2c3cc(NS(=O)(=O)c4ccc(F)cc4)ccc3O[C@@H]2[C@@H](CO)O1)NCc1ccc(-c2ccccc2)cc1	-14	-9	-34	-4	nt	-2
CC1=C(C(=O)N(C(C)C)C(C)C)CC(CC(=O)NCCCN(C)C)C(=O)N1CCC1=CCCCC1 (stereo not drawn)	10	-12	-14	-1	3	23*
CNC[C@@H]1OCCCC[C@H](C)Oc2ccc(N(C)C)cc2C(=O)N([C@H](C)CO)C[C@@H]1C	12	9	4	1	4	-5
O=C(NC[C@H]1CC[C@@H]2[C@@H](CN2S(=O)(=O)c2ccccc2[N+](=O)[O-])O1)C1CCCC1	nt	nt	nt	0	nt	-1
CC(O)CNCCCOc1ccc(Cl)cc1C(C)(C)C (stereo not drawn)	nt	-14	nt	1	-41*	nt
Cn1c(=O)n(C)c2cc(/C=N/N=C3/NC(=O)C(CC(=O)O)S3)ccc21 (stereo not drawn)	4	3	nt	-1	14	19*
O=C(Nc1ccc2c(c1)OCO2)N[C@H]1CC[C@H](CCNC(=O)C2CC2)O[C@@H]1CO	-15	-9	1	-5	-3	31*
O=C(Nc1cccc(F)c1)N1CC(=O)N2[C@@H](CO)[C@@H](c3ccc(-c4cccc(F)c4)cc3)[C@@H]2C1	nt	3	nt	6	-44	5
CC1CCN(CC(=O)N2CCN(c3ccccc3)CC2)CC1	4	nt	-3	-4	7	-2
Cc1nn2c(NCCN3CCOCC3)c3c(nc2c1-c1ccccc1)CCCC3	nt	17	-4	-3	-34*	-3
C[C@H]1CCCCO[C@H](CN(C)C(=O)NC2CCCCC2)[C@@H](C)CN([C@@H](C)CO)C(=O)c2cc(NC(=O)CCCN(C)C)ccc2O1	nt	-2	5	14	0	-2
O=S(=O)(c1ccccc1)N1[C@@H]2CNC[C@H]1C2c1ccc(/C=C/c2ccccc2)cc1 (stereo partly drawn)	nt	4	nt	-15	-9	9
COc1ccc(-c2nc3ccc(Br)cn3c2Cc2cccc(Cl)c2)cc1OC	15	-3	-5	8	-27*	nt
COc1cccc(C=C2Cc3ccccc3C2=O)c1	nt	nt	nt	5	-17*	-1
COc1ccc(S(=O)(=O)Nc2ccc3c(c2)C(=O)N([C@H](C)CO)C[C@H](C)[C@H](CN(C)S(=O)(=O)c2cccs2)OCCCC[C@H](C)O3)cc1	97*	-3	-1	-6	-3	18*
C[C@H]1CN([C@@H](C)CO)C(=O)Cc2cc(NC(=O)CCCCCC(=O)Nc3ccccc3N)ccc2O[C@H]1CN(C)Cc1ccc(Cl)c(Cl)c1	105*	1	0	-5	-7	5
c1ccc(-c2cn(-c3ccccc3)c3[n+]2CCS3)cc1	-24	2	1	5	-10	-5
O=S(=O)(NC1=NCCCCC1)c1ccc(F)cc1	5	-2	-4	3	5	-3
Cc1ccc(S(=O)(=O)Nc2ccc3c(c2)C(=O)N([C@@H](C)CO)C[C@@H](C)[C@H](CN(C)S(=O)(=O)c2ccccc2)OCCCC[C@H](C)O3)cc1	nt	4	3	12	-2	13
Cc1ccc([N+](=O)[O-])cc1S(=O)(=O)NCCc1c(C)[nH]c2c(C)cccc12	nt	-9	-1	-1	-20*	-4
COc1ccc(N(C(=O)c2snc(C(N)=O)c2N)C(C(=O)NC2CCCC2)c2ccco2)cc1 (stereo not drawn)	-8	nt	-6	-4	1	-4
Nc1c2c(nc3ccccc13)CCCC2	0	-7	-1	-3	nt	-4
SMILES	Statin myotox sup	PGC1a acetyl inh	Cneo AK release	S100A4 inh HTS	Ecoli rRNA inh	SIRT5 block
CC(=O)Nc1ccc2c(c1)Cc1cc(N3C(=O)C=CC3=O)ccc1-2	-40	11	1	-8	-28*	-4
Cc1cccc(-c2noc(CN(C)C(=O)c3ccco3)n2)c1	20	-14	1	0	3	52*
CC(=O)N1CCN(C(=O)c2ccc(Oc3ccccc3)cc2)CC1	4	0	-1	-7	13	0
COc1ccc(NC(=O)Nc2ccc3c(c2)CC(=O)N([C@@H](C)CO)C[C@@H](C)[C@H](CN(C)Cc2ccccc2)O3)cc1	-6	-8	-1	96*	-1	6
c1ccc(Nc2nc(-c3cccnc3)cs2)nc1	nt	nt	-5	nt	nt	nt
Cc1ccc(C(=O)COC(=O)CN2C(=O)C3C4CC(C(Br)C4Br)C3C2=O)cc1 (stereo not drawn)	-6	8	1	-3	5	102*
Cc1ccc(S(=O)(=O)Nc2ccc3c(c2)C(=O)N([C@H](C)CO)C[C@H](C)[C@@H](CN(C)CC2CCCCC2)OCCCC[C@H](C)O3)cc1	nt	-8	-11	1	1	3
O=C(C[C@H]1CC[C@@H]2[C@H](COC[C@H](O)CN2Cc2ccc(Oc3ccccc3)cc2)O1)N1CCc2ccccc2C1	-6	-15	1	-5	nt	18*
COc1cc(/C=C2\SC(N3CCCCC3)=NC2=O)cc(OC)c1OC	-1	nt	nt	2	-28*	-3
C[C@@H]1CN([C@H](C)CO)S(=O)(=O)c2ccc(-c3cccc(C#N)c3)cc2O[C@H]1CN(C)C	-5	-10	-1	-10	-6	5
CCCn1c(SCC(=O)Nc2ccccc2N2CCCCC2)nc2c1c(=O)n(C)c(=O)n2C	-6	4	0	-1	-29*	1
Cc1ccc2nc(NC(=O)C3CCN(S(=O)(=O)c4cccs4)CC3)sc2c1	6	-8	5	nt	nt	nt
COc1ccc(N2C(=O)C(CC(=O)Nc3ccc(Cl)cc3)N(NC(=O)c3cccc(F)c3)C2=S)cc1 (stereo not drawn)	9	-1	1	-31	-17*	-2
Cc1ccc(S(=O)(=O)N[C@@H]2CC[C@H](CCn3cc(C4CCCCC4)nn3)O[C@H]2CO)cc1	14	-7	-4	-6	-4	11
Cc1c(OC(C)C(=O)NCC2CCC(C(=O)O)CC2)ccc2c3c(c(=O)oc12)CCCC3 (stereo not drawn)	95*	-4	4	-5	11	-16
Cc1cccc(Nc2nc(-c3ccc(F)cc3)cs2)n1	5	-5	3	-9	-18*	-5
COc1ccc(C2C(C#N)=C(N)Oc3cc(C)n(Cc4ccco4)c(=O)c32)cc1 (stereo not drawn)	-8	-13	0	nt	nt	nt
COc1ccc(C2=NOC(C(=O)NCc3cccs3)C2)cc1 (stereo not drawn)	97*	-5	-6	nt	nt	nt
Cc1ccc(C(=O)COC(=O)C2CC3CCCC(C2)C3=O)cc1[N+](=O)[O-] (stereo not drawn)	2	-2	1	140*	4	2
COCC(=O)N1CC2(C1)[C@H](c1ccc(C3=CCCC3)cc1)[C@@H](CO)N2C(=O)COC	nt	4	nt	7	1	-3
